# From PubChem BioAssay
# RORa inhibitor: inhibitors of human nuclear receptor RORA; CHO-K1 Gal4-RORA LBD luciferase reporter, luminescence; inhibition, % at 10 µM; hit rate 0.43% among 65,000; AID 561;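 active = inhibition above the mean of all tested compounds plus 3 SD, cut at about 52% in these data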;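 also: 0% = RORA-transfected cells with DMSO and 100% = mock-transfected cells lacking RORA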
# Target sequence (P35398 whole entry, looked up, the tested form may be a part): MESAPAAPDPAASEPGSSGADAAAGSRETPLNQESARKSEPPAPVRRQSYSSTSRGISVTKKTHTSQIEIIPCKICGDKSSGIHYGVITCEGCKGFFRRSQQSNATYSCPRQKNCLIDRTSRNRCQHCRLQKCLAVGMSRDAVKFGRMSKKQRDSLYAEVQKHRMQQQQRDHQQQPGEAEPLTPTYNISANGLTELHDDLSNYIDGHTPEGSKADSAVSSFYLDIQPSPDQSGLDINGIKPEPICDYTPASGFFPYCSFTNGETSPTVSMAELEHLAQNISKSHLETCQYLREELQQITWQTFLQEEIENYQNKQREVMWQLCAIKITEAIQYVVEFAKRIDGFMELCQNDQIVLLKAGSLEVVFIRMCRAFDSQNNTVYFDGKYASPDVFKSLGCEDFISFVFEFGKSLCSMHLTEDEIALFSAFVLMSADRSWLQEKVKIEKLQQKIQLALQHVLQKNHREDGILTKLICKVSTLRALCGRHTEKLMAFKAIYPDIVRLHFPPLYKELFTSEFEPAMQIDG
#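 Test system – CHO-K1 Gal4-RORA LBD luciferase reporter cells · Schedule – 20 h at 37 °C · Signal – luminescence from basal luciferase reporter expression · Measure – percent inhibition of basal reporter luminescence, control-normalized · Control set – -RORA mock-transfected DMSO wells 100%, +RORA DMSO wells 0%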
# Active calls of the source: *. Only a selection was taken, and hits are over-represented in it overall.
SMILES,RORa inhibitor
CCCC(=O)Nc1ccc(C(=O)N2CCCC2)cc1,6.1
COc1ccc(N2CCN(C(=O)CSc3nnc(CNc4ccccc4)o3)CC2)cc1,4.1
Cc1cc(-n2nc(C)cc2C)nc(NS(=O)(=O)c2ccccc2)n1,-6.2
O=C(CN1C(=O)c2ccccc2S1(=O)=O)NCCC1=CCCCC1,14.8
O=C(CSc1nnnn1C1CCCCC1)NCc1ccc2c(c1)OCO2,14.8
O=C(NCc1cccs1)C1CC(=O)N(c2ccc(F)cc2)C1 (stereo not drawn),-19.7
c1ccc(CCc2nc(-c3ccccn3)no2)cc1,-53.7
COc1ccccc1-c1nn2c(C(F)(F)F)nnc2s1,-0.4
CSC1=NC(NCCCO)c2c(sc3c2CC(C)(C)OC3)N1 (stereo not drawn),-13.2
O=C(O)CCSc1nc2ccccc2s1,54.4*
O=C(NCc1ccco1)c1ccc2nc3sc4c(c3c(=O)n2c1)CCCC4,56.0*
Cc1c(NC(=O)CCC(=O)N2CCCCC2)c(=O)n(-c2ccccc2)n1C,14.2
Cc1ccnc(NC(=O)CCCOc2cc(=O)n(C)c3ccccc23)c1,56.7*
Nc1ccc(-c2nc3c(Cl)cc(N)cc3[nH]2)cc1,78.7*
Cn1c(=O)c2c(nc(N3CCCCC3)n2CCSc2nc3ccccc3s2)n(C)c1=O,0.4
O=C(C1CC1)N1CCN=C1SCc1ccccc1Cl,-4.7
Cc1cc(C)cc(Nc2ccc(C(=O)O)cc2N)c1,71.1*
CC(=O)Nc1ccc(S(=O)(=O)Nc2cccc(N(C)S(C)(=O)=O)c2)cc1,-0.4
Cc1ccc2nsnc2c1S(=O)(=O)N1CCN(Cc2ccc3c(c2)OCO3)CC1,5.7
c1ccc2nc(-c3nc4ccccc4o3)ccc2c1,58.3*
Cc1ccc2c(CSc3nnc(C4CC4)n3N)cc(=O)oc2c1C,2.7
O=C(NCCCN1CCOCC1)C1CC(=O)N(C2CCCCC2)C1 (stereo not drawn),12.6
c1ccc(-c2noc(-c3ccc4ccccc4c3)n2)nc1,91.5*
CN(C)c1ccc(-c2nn3c(-c4ccccc4Cl)nnc3s2)cc1,11.5
N/C(=N\S(=O)(=O)c1ccc(Cl)s1)c1ccccc1,23.8
SMILES,RORa inhibitor
Cc1ccc(-c2nc(CS(=O)(=O)CC(=O)N3CC(C)CC(C)C3)c(C)o2)cc1 (stereo not drawn),1.0
COc1cc(OC)cc(-c2nnc(SCC(=O)N(Cc3ccccc3)C(C)(C)C)o2)c1,13.1
CCn1c2ccccc2c2cc(NC(=O)CSc3nnnn3-c3ccccc3)ccc21,62.9*
O=C(NCc1ccc2c(c1)OCO2)C1CC(=O)N(c2ccc(O)cc2)C1 (stereo not drawn),6.4
Cc1cc(C)n(Cc2ccc(C(=O)NCCC3=CCCCC3)o2)n1,7.9
c1ccc(-c2cccc(-c3ccccn3)n2)nc1,64.2*
CCn1c(=O)cc(NC2=NCC(C)CN2c2cccc(Cl)c2)n(C)c1=O (stereo not drawn),0.5
Cc1ccc(OCC(=O)n2nc(C)cc2C)c(Br)c1,3.2
Cc1nn(CC(=O)Nc2nnc(CC(=O)N3CCCC3)s2)c(=O)c2ccccc12,-12.0
COc1ccc(C2CCCN2C(=O)Nc2cccc(C(C)=O)c2)cc1OC (stereo not drawn),-4.9
CCCNc1nc2c(c(=O)n(C)c(=O)n2C)n1CCc1ccccc1,17.2
O=C(Nc1ncnc2sc3c(c12)CCC3)c1ccco1,9.0
CCCCn1c(SCC(=O)NCc2ccco2)nnc1-c1ccoc1C,5.7
Cc1cccc(NC(=O)Nc2ccc(C#N)cc2)n1,60.1*
CCOc1ccc(-c2nnc(SCC(=O)N3CCN(c4ccccc4)CC3)o2)cc1,-8.2
NC(=O)CC12CC3CC(C1)CC(CC(N)=O)(C3)C2,6.9
CCCCC(=O)NCCNc1nc2c(c(=O)n(C)c(=O)n2C)n1Cc1ccc(F)cc1,9.6
COc1ccccc1C1/C(=C(/O)c2ccc(Cl)cc2)C(=O)C(=O)N1CCN1CCOCC1 (stereo not drawn),-20.8
CC(C)c1ccc(NC(=O)CSc2nc3c(c(=O)[nH]2)CCC3)cc1,2.2
CCOC(=O)N1CCN(C(=O)c2cc(-c3ccc(OCC)cc3)nc3ccccc23)CC1,-135.7
COc1ccccc1-c1cn(S(=O)(=O)c2ccc(C)cc2)nc1N,-4.1
Cn1c(NC(=O)C2c3ccccc3Oc3ccccc32)cc(=O)n(C)c1=O,-19.3
c1nc(N2CCN(Cc3ccc4c(c3)OCO4)CC2)c2[nH]cnc2n1,22.5
O=C(Nc1ccc(N2CCOCC2)c(Cl)c1)c1ccc(Br)o1,-55.3
O=C1c2ccccc2C(=O)N1CNc1ccccc1,16.7
SMILES,RORa inhibitor
CCN(CC)C(=O)N1CCC(NC(=O)c2ccccc2)CC1,-2.9
Cc1nnc(SCc2ccccc2Cl)n1CC1CCCO1 (stereo not drawn),5.9
O=C1c2ccccc2S(=O)(=O)N1Cc1nc2ccccc2s1,53.7*
N#C/C(C(=O)c1ccccc1)=C1/SC=C(N)N1c1ccccc1,-31.3
Cc1cccc(NC(=O)c2cc3ccccc3c(=O)o2)n1,-57.1
COC(=O)[C@@H](NC(=O)NCc1ccco1)C(C)C,-7.1
c1ccc(CNc2ncnc3ccccc23)cc1,56.3*
O=C(Nc1nnc(C23CC4CC(CC(C4)C2)C3)s1)c1ccco1,-91.0
Cc1oc(-c2cccc(Cl)c2)nc1CN1CCC(C(=O)NCCCN2CCCC2=O)CC1,-2.2
O=C(Nc1ccccc1)Nc1cccc2cccnc12,-86.2
CCOC(=O)N1CCN(C(=O)CCc2ccc(S(=O)(=O)NCCc3ccccc3)cc2)CC1,6.4
CCOc1ccc(OCc2cccc(C(=O)O)c2)cc1,93.8*
CCOC(=O)Cc1cc(=O)n2[nH]c(C)c(-c3ccccc3)c2n1,-5.6
CCOC(=O)N1CCN(C(=O)C(c2ccccc2)c2ccccc2)CC1,0.6
Cc1nnc(Sc2nc(Sc3nnc(C)s3)nc(N3CCN(C)CC3)n2)s1,93.4*
COc1ccc2c(c1)[nH]c1c(N3CCN(Cc4ccc5c(c4)OCO5)CC3)ncnc12,72.2*
COc1ccc(S(=O)(=O)N(CC(=O)Nc2cc(C)on2)Cc2ccccc2)cc1,-5.6
Cc1csc(NC(=O)CNC(=O)OCc2ccccc2)n1,17.0
Cc1csc(=N)n1-c1ccc(Cl)cc1,-24.5
Cc1ccc(CNC(=O)C2CNc3cc(C)ccc3O2)cc1 (stereo not drawn),17.0
CCOc1ccc2nc(NCCNC(=O)C3CC3)c(C)cc2c1,9.5
COc1cc2[nH]c(=O)n(Cc3ccc(C(=O)NCC4CCCO4)cc3)c(=O)c2cc1OC (stereo not drawn),5.9
CCOC(=O)c1cnn(-c2ccccn2)c1N,-53.0
CC(=O)c1c(N2CCN(Cc3ccc4c(c3)OCO4)CC2)nc(=S)n(-c2ccccc2)c1C,10.6
Cc1ccc(C(=O)CN2CCC(NC(=O)C3CCCCC3)CC2)cc1,8.9
SMILES,RORa inhibitor
CC(C)(C)NC(=O)CSc1n[nH]c(=O)n1-c1ccccc1,-4.4
CCCCOCCCNC(=O)c1c(-c2ccccc2)noc1C,19.0
CC1=CCC(COC(=O)Nc2ccccc2)CC1 (stereo not drawn),-89.9
CCOC(=O)c1cnn2c(C)cc(-c3ccccc3)nc12,-42.8
CNc1oc(-c2ccc(Cl)cc2)nc1C#N,26.5
COc1ccc(NC(=O)Nc2cccc(OC)c2)cc1,-67.7
O=C(O)c1cccc(COc2ccc(CO)cc2Cl)c1,93.8*
CCOC(=O)N1CCC(NC(=O)Cn2cc3c(n2)CCCC3)CC1,-6.1
C(=N\n1cnnc1)/c1ccc(OC2CSC2)cc1,-20.3
Cc1noc(/C=C/N(C)C)c1S(=O)(=O)N1CCc2ccccc21,2.8
CSc1ccc(/C=N/n2nnnc2N)cc1,-51.3
